# Sampled rows, rich in hits. Any-hit rate of the full collection: about 2.1%.
# MT1-MMP txn act – MT1-MMP promoter reporter activation – cell-based, luciferase luminescence, primary screen; HT1080 MT1-MMP promoter luciferase reporter, overnight; stronger effect = higher value; activation factor at 10 µM; actives 0.16% (n = 86,000); AID 750, 2007;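 active = activation factor of at least 2 for MT1-MMP transcription at 10 µM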
# TNAP act DEA – human TNAP enzyme activators, primary screen, biochemical, luminescent, intermediate phosphate acceptor level | Alkaline phosphatase, tissue-nonspecific isozyme (Homo sapiens), P05186 | purified TNAP, CDP-star luminescence, 100 mM DEA, 30 min; stronger effect = higher value; scale: 0 levamisole-inhibited, 1 vehicle-only enzyme | activation factor at 20 µM | 64,000 tested, under 10 active;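 active = activation factor of at least 2 at 20 µM, relative to controls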
# Target sequence (P05186 whole entry, looked up): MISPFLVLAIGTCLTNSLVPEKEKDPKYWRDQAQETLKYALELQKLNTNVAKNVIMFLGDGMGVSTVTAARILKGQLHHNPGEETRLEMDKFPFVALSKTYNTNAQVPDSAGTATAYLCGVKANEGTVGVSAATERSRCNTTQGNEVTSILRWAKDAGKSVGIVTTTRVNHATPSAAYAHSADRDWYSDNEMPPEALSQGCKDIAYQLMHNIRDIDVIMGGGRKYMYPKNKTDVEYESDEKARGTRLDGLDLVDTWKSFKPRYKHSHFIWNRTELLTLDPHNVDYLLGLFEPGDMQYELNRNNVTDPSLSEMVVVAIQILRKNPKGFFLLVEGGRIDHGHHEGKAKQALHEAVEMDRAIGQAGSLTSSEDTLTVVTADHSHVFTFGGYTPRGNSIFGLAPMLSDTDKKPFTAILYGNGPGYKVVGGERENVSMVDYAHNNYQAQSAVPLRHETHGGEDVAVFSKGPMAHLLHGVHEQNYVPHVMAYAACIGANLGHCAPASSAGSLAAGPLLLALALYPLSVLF
# SF1 activator – activators of human SF-1, primary screen, cell-based, CHO-K1, Gal4-SF-1 LBD, luciferase luminescence; CHO-K1 Gal4-SF-1 LBD luciferase reporter; % increase over DMSO SF-1-specific signal; actives 1.9% (n = 65,000); activation, % at 10 µM; Steroidogenic factor 1 (Homo sapiens), Q13285; AID 522, 2006;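 active = activation above the mean activation of all tested compounds plus 3 SD, cut at about 50% in these data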
#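 Test system: transient Gal4-SF-1 LBD reporter, CHO-K1; Amount: 4,000 CHO-K1 cells per well; Doses: 10 µM only; Timing: compound exposure 20 h at 37 °C; Signal: luciferase light emission; Read-out basis: percent activation relative to DMSO median and mock-transfected background; Control set: DMSO negative control and −SF1 background wells; Replicates: one test per compound.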
# Mac1 fbg enh – enhancers of CD11b/CD18 adhesion to fibrinogen, primary screen, K562 cells, luminescence; Integrin beta-2 (Homo sapiens) + Integrin alpha-M (Homo sapiens), P05107+P11215; actives 0.07% (n = 93,000); AID 1499, 2009; ATPlite luminescence; activation, % at 10 µM;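 active = 10 µM primary screen giving 50% or more activity, confirmed by 40% or more on retest at that dose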
# RORa activator – activators of orphan receptor RORA, primary screen, cell-based, luminescence; Nuclear receptor ROR-alpha (Homo sapiens), P35398; CHO-K1 Gal4-RORA LBD luciferase reporter; percent increase over mock-subtracted basal signal; activation, % at 10 µM; actives 1.5% (n = 65,000);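 active = activation above the mean of all tested compounds plus 3 SD, cut at about 49% in these data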;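 also: 0% = DMSO-treated RORA cells and 100% = added signal equal to DMSO minus mock-transfected cells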
# Mac1 fbg inh – inhibitors of CD11b/CD18 adhesion to fibrinogen, primary screen, K562 cells, luminescence; Integrin beta-2 (Homo sapiens) + Integrin alpha-M (Homo sapiens), P05107+P11215; ATPlite luminescence; Mn2+ added to activate the integrin; inhibition, % at 10 µM; actives 0.54% (n = 93,000);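 active = primary inhibition of 50% or more at 10 µM, then 40% or more on retest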
# An asterisk follows results filed as active; · = no result given; ! = a repeat was not active.
SMILES,MT1-MMP txn act,TNAP act DEA,SF1 activator,Mac1 fbg enh,RORa activator,Mac1 fbg inh
Cc1ccc2[nH]c(-c3cccc(N)c3)cc2c1,1.3,0.9,51*,0,55*,3
CCN(CC)c1ccc(C=N/C(C#N)=C(\N)C#N)cc1,1.1,0.9,57*,-4,28,4
COC(=O)c1ccccc1CON1C(=O)C(C)(C)N(OCc2ccccc2C(=O)OC)C(=O)C1(C)C,1.1,·,·,·,·,·
O=C(CCc1ccc(S(=O)(=O)N2CCOCC2)cc1)Nc1nc(COc2ccccc2)cs1,·,·,·,-5,·,87*
Cc1csc(NC(=O)c2cnccn2)n1,1.4,1,25,-2,22,18
COc1ccccc1-c1cc(C(=O)NCc2cccs2)no1,1.2,0.9,-1,-1,-8,-12
O=C(Nc1ccc(N2CCOCC2)cc1)c1cc2ccccc2o1,1.6,0.8,47,·,74*,·
Cc1c(/C=C/C(=O)c2ccc(Cl)s2)cnn1C,2.4*,·,·,·,·,·
Cn1c(=O)c(C(=O)c2ccccc2)nc2ccccc21,1.1,0.9,-1,-1,-15,4
Cc1ccc(S(=O)(=O)c2c(C)nn(C(C)(C)C)c2OC(=O)c2ccco2)cc1,1.2,0.9,-7,-9,-9,61
N#Cc1c(Cl)nc(SCc2ccccc2)nc1-c1ccccc1,·,·,·,-10,·,74*
COCc1cc(C)nc2sc(C(=O)Nc3nccs3)c(N)c12,1.4,1,92*,3,31,-7
Cc1onc(-c2ccccc2Cl)c1C(=O)Nc1nnc(-c2cccc([N+](=O)[O-])c2)s1,·,·,·,-6,·,90*
COc1ccc(OC)c(NC(=O)C(=O)NNC(=O)c2cccs2)c1,·,·,·,1,·,7
CC1=CC(C)(C)N(S(=O)(=O)c2ccc(C)cc2)c2cc(C)ccc21,0.4,·,·,-5,·,79*
CCCC1=NN2C(=N)/C(=C\c3ccc(SCc4ccco4)o3)C(=O)N=C2S1,1.5,·,·,4,·,64*
Cc1cc(N)c(NC2=CC(=O)CC(C)(C)C2)cc1C,1.1,0.9,9,-4,70*,28
CCN(C(=O)c1ccc(C(C)(C)C)cc1)c1nnc(Cn2nnc3ccccc32)s1,1.1,0.9,-69,-11,-66,99*
CCCCCCCCCCCCCCCC[n+]1cccc2ccccc21,·,·,·,-7,·,106*
O=c1c2c3c(sc2nc2n1CCCC2)CCCCC3,1.7,·,·,0,·,-1
C/C(=N\NC(=O)c1ccccc1)c1ccc(NC(=O)c2cccs2)cc1,·,·,·,2,·,-10
CCSC1=C(C#N)C(c2ccc(C)s2)CC(=O)N1 (centres undefined),1.1,0.8,-20,6,-2,5
CC1=C(C(=O)OCc2ccccc2)C(c2ccc(C3CCCCC3)cc2)NC(=O)N1CCCCCC(=O)O (centres undefined),1,·,·,·,·,·
N#Cc1cccc(Oc2ccc(-c3cnc4ccccc4n3)cc2)c1C#N,·,·,·,1,·,7
Cc1ccc(NC(=O)NCCN2C(=O)C3C4C=CC(C4)C3C2=O)cc1 (centres undefined),1.4,1,98*,0,74*,10
Clc1ccc(Nc2nc(-c3cccnc3)cs2)cc1,1.6,·,·,1,·,1
CC1=NC(=O)C(N=Nc2cccc3ccccc23)N1c1ccccc1 (centres undefined),1.3,·,·,·,·,·
N#C/C(=N\O)c1nc(-c2ccccc2)cs1,1.1,0.9,-4,-5,11,66*!
CCC/C=C(\CCC)C(NC(=O)C(C)(C)C)c1ccc(C(=O)OC)cc1 (centres undefined),1.1,·,·,·,·,·
